The source of these data is article PMC3204583 (Journal of medicinal chemistry, 2010).

For series [1], the system named is chymotrypsin-like (CT-like) activity of proteasomes isolated from LCLs. Description: Proteasome chymotrypsin-like activity, fluorogenic substrate Suc-LLVY-AMC. Format: biochemical. Particulars: 10 µM compound. In a few lines:
(§1)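 Proteasomes came from lymphoblastoid cells lysed by glass-bead vortexing in Tris pH 7.5, MgCl2, DTT, ATP and sucrose buffer. They were semipurified by centrifugation and 100,000g ultracentrifugation. Preparations were pretreated with test compound for 30 min at 37°C, then assayed 45 min at 37°C with Suc-LLVY-AMC (CT-like), Boc-LRR-AMC (T-like) or Ac-YVAD-AMC (PGPH/caspase-like). Reactions were SDS-quenched and read at ex 380/em 440 nm. Results are % inhibition versus untreated; IC50 is the mean of three determinations.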

The test system of series [2] is trypsin-like (T-like) activity of proteasomes isolated from LCLs. As to the kind of experiment: Proteasome trypsin-like activity, fluorogenic substrate Boc-LRR-AMC. The format is biochemical. Particulars: 10 µM compound. In a few lines: as §1
The test system of series [3] is peptidylglutamyl peptide hydrolyzing-like (PGPH-like) activity of proteasomes isolated from LCLs. As to the kind of experiment: Proteasome PGPH-like activity, fluorogenic substrate Ac-YVAD-AMC. The format is biochemical. Particulars: for inhibition of PGPH-like activity of 20S proteasome: 10 µM compound; for IC50: read-out: Isolated enzyme IC50(µM) PGPH-like, proteasomes isolated from LCLs, average of three independent determinations. In a few lines: as §1

The test system of series [4] is poly-ubiquitinated proteins in HeLa cervical cancer cells. As to the kind of experiment: Immunoblot analysis of poly-ubiquitinated proteins in HeLa cells. The format is cell-based, human. Conditions: eight hours treatment. Put shortly:
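HeLa cells were grown in DMEM with 10% FBS, penicillin and streptomycin at 5% CO2, then treated for 8 h with or without test compound at several concentrations. Bortezomib served as the positive control. Poly-ubiquitinated proteins were detected by immunoblot, with β-actin as the loading control.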
Background: Immunoblotting shows a protein as a band on a membrane.

The test system of series [5] is HeLa cells. As to the kind of experiment: Washout experiment, residual cell viability. Format: cell-based, human. Particulars: HeLa cells briefly treated. In a few lines:
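HeLa cells grown in DMEM with 10% FBS, penicillin/streptomycin, 5% CO2. Cells were briefly exposed to the test compound or bortezomib (reversible-inhibitor reference), then washed out; non-washout cultures served as comparison. Viability was read by XTT: seeded at 1,000 cells/well, 4 h with XTT labeling mixture, absorbance at 450 nm. Run in triplicate, mean ± SE.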

In series [6] the target is Cathepsin D (Homo sapiens, UniProt P07339). Description: Residual Cathepsin D activity in HeLa cells. Conditions: concentrations up to 50 µM. Format: cell-based.
Cathepsin D, sequence (P07339 65-412): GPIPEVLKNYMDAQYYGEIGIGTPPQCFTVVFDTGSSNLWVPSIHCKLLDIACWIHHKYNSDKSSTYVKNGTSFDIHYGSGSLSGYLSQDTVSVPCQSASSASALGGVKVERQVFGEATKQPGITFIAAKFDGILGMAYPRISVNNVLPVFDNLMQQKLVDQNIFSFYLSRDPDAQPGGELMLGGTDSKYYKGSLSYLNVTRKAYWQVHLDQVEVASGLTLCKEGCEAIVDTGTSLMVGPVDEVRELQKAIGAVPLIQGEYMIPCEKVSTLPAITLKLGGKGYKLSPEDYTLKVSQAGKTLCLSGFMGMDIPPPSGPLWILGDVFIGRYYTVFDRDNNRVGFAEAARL
In series [7] the test system is Calpain. As to the kind of experiment: Residual Calpain activity in HeLa cells. The format is cell-based, human. Conditions: concentrations up to 50 µM.
The test system of series [8] is SiHa cervical cancer cells (HPV16+). Description: XTT cell viability assay, SiHa. The format is cell-based, human. Conditions: 48 hours. Background: Tetrazolium assays rely on reduction of a dye to a coloured formazan, in cell work by metabolically active cells.
Series [9] has as its system ME180 cervical cancer cells (HPV58+). As to the kind of experiment: XTT cell viability assay, ME180. Format: cell-based, human. Conditions: 48 hours.
In series [10] the test system is primary human Keratinocytes. As to the kind of experiment: XTT cell viability assay, primary Keratinocytes. Format: cell-based. Conditions: 48 hours.
Series [11] has as its system Ub-FL reporter in HeLa cervical cancer cells. As to the kind of experiment: Ubiquitin-Firefly luciferase. Format: cell-based, human. Particulars: combination of Bortezomib (5nM) and compound 2 (1µM). In a few lines:
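HeLa cells were transfected with either the Ub-FL reporter (four ubiquitin G76V copies fused N-terminal to firefly luciferase) or the CMV-FL control. They were replated 24 h later at 1×10^4 cells/well and left 18 h to attach. Cells then received bortezomib 5 nM, test compound 1 µM, or both for 6 h. Lysate luciferase was read as RLU, given as % of control, from three independent experiments with SE.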

For series [12], the system named is HeLa cervical cancer cells. As to the kind of experiment: Combination with Bortezomib, XTT viability, isobologram / combination index. The format is cell-based, human.
Series [13] concerns HeLa cervical cancer cells. As to the kind of experiment: Cellular morphology by phase contrast microscopy. Particulars: combination of Bortezomib (5nM)+compound 2 (1 µM), 48 hours. Format: cell-based, human.

As to `O=C1/C(=C/c2ccc(Cl)c(Cl)c2)CN(C(=O)N[C@@H](Cc2ccc(O)cc2)C(=O)O)C/C1=C\c1ccc(Cl)c(Cl)c1` [Compound 3], the “inhibition of chymotrypsin-like (CT-like) activity of 20S proteasome” value (“inhibition of chymotrypsin-like” for short) in series [1] is listed as “partial inhibition”. In addition, the “inhibition of trypsin-like (T-like) activity of 20S proteasome” value (from here on “inhibition of trypsin-like”) in [2] is reported as “partial inhibition”. In [3], the “inhibition of PGPH-like activity of 20S proteasome” value was “partial inhibition” and the IC50 (usually the concentration that gives 50% inhibition) is above 10 µM.

For `CC(C)C[C@H](NC(=O)N1C/C(=C\c2ccc(Cl)c(Cl)c2)C(=O)/C(=C/c2ccc(Cl)c(Cl)c2)C1)C(=O)O` [Compound 4], the “inhibition of chymotrypsin-like” value in series [1] was “partial inhibition”. The “inhibition of trypsin-like” value in series [2] is listed as “partial inhibition”. In addition, in [3], the “inhibition of PGPH-like activity of 20S proteasome” value is given as “partial inhibition” and the IC50 was above 10 µM.

Turning to `CC(C)C[C@H](NC(=O)[C@H](Cc1ccccc1)NC(=O)c1cnccn1)B(O)O` [Bortezomib, reference compound], in [4], the “levels of poly-ubiquitinated proteins” value is given as “increase”. Moreover, the “cell viability after washout compared to non-washout cultures” value in series [5] was “partial recovery in cell viability”.

For the compound `O=C1/C(=C/c2ccc(Cl)c(Cl)c2)CN(C(=O)N[C@@H](Cc2ccccc2)C(=O)O)C/C1=C\c1ccc(Cl)c(Cl)c1` [Compound 2], the “inhibition of chymotrypsin-like” value in series [1] is listed as “nearly fully abrogated”. The “inhibition of trypsin-like” value in series [2] is recorded as “nearly fully abrogated”. The “inhibition of PGPH-like activity of 20S proteasome” value in series [3] was “nearly fully abrogated”. Also, the “inhibitory capacity toward Cathepsin D activity” value in series [6] is “no inhibitory capacity”. For the same compound, the “inhibitory capacity toward Calpain activity” value in [7] is reported as “no inhibitory capacity”. The “effect on viability of SiHa” value in series [8] is “dose-dependent drop”. Further, in [9], the “effect on viability of ME180” value is on record as “dose-dependent drop”. For the same compound, the “effect on viability of primary human Keratinocytes” value in series [10] is given as “minimal effects”. Besides, the “stabilization of the Ub-FL degron compared to single agents alone” value in series [11] was “significantly enhance the stabilization”. Further, the entries for the “Combination Index (CI)” value in series [12] (Bortezomib 3.95 nmol/L / compound 2 2.5 mM/L), in [12] (Bortezomib 6.125 nmol/L / compound 2 1.64 mM/L) and in series [12] (Bortezomib 7.5 nmol/L / compound 2 1.06 mM/L) were 0.6, 0.6 and 0.59, respectively. The “interaction of the combination with Bortezomib by isobologram analysis” value in [12] (checker board dilution series, XTT) is given as “highly synergistic”. Besides, the “morphological changes compared to single treatment alone” value in [13] is recorded as “greater apoptotis-associated morphological changes”. For the same compound, the “cell viability after washout compared to non-washout cultures” value in series [5] is on record as “partial recovery in cell viability”.

As for `O=C(O)CC[C@H](NC(=O)N1C/C(=C\c2ccc(Cl)c(Cl)c2)C(=O)/C(=C/c2ccc(Cl)c(Cl)c2)C1)C(=O)O` [Compound 5], the “levels of poly-ubiquitinated proteins” value in series [4] is reported as “no changes”.
